{"source": "ChEMBL document CHEMBL2346664", "about": "“Synthesis, characterization and in vitro anticancer evaluation of novel 1,2,4-triazolin-3-one derivatives” (2013)", "format_in_all_cases": "functional", "key": {"[1]": {"tested_on": "NCI-H23", "experiment": "Growth inhibition of human NCI-H23 cells after 48 hrs by sulforhodamine B assay", "conditions": "NCI-H23, 48 h", "procedure,_shortened": "(§1)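 NCI 60-cell-line five-dose screen. Cells were plated at 5,000–40,000/well by doubling time and grown 24 h at 37 °C, 5% CO2. Time-zero plates were TCA-fixed. Drug from DMSO stock was tested at 0.01, 0.1, 1, 10 and 100 µM final for 48 h continuous exposure. Read-out was SRB at 515 nm. GI50 is the concentration giving 50% reduction in net protein increase versus untreated control.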"}, "[2]": {"tested_on": "M14", "experiment": "Growth inhibition of human M14 cells assessed as cell growth at 10 '-7 M after 48 hrs by sulforhodamine B assay", "conditions": "M14, 48 h, read-out: Activity"}, "[3]": {"experiment": "Growth inhibition of human EKVX cells assessed as cell growth at 10 '-4 M after 48 hrs by sulforhodamine B assay", "conditions": "read-out: Activity"}, "[4]": {"experiment": "Growth inhibition of human […] cells after 48 hrs by sulforhodamine B assay", "procedure,_shortened": "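NCI 60-cell-line five-dose screen at 0.01, 0.1, 1, 10 and 100 µM final. Cells were plated at 5,000–40,000/well and grown 24 h at 37 °C, 5% CO2, then exposed to drug continuously for 48 h. Adherent cells were fixed with cold TCA (10% final) and stained with SRB; absorbance read at 515 nm. GI50 is the concentration where [(Ti-Tz)/(C-Tz)]×100 = 50, with Tz plates fixed at drug addition.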"}, "[5]": {"tested_on": "HCT-116", "experiment": "Growth inhibition of human HCT116 cells assessed as cell growth at 10 '-5 M after 48 hrs by sulforhodamine B assay", "conditions": "HCT-116, 48 h, read-out: Activity"}, "[6]": {"tested_on": "DU-145", "experiment": "Growth inhibition of human DU145 cells assessed as cell growth at 10 '-6 M after 48 hrs by sulforhodamine B assay", "conditions": "DU-145, 48 h, read-out: Activity"}, "[7]": {"experiment": "Growth inhibition of human NCI-ADR-RES cells after 48 hrs by sulforhodamine B assay", "procedure,_shortened": "as §1"}, "[8]": {"tested_on": "MDA-MB-468", "experiment": "Growth inhibition of human MDA-MB-468 cells assessed as cell growth at 10 '-5 M after 48 hrs by sulforhodamine B assay", "conditions": "MDA-MB-468, 48 h, read-out: Activity"}, "[9]": {"tested_on": "SF-539", "experiment": "Growth inhibition of human SF539 cells assessed as growth inhibition at 10 uM after 48 hrs by sulforhodamine B assay", "conditions": "SF-539, 48 h, read-out: GI"}, "[10]": {"tested_on": "HOP-62", "experiment": "Growth inhibition of human HOP62 cells assessed as cell growth at 10 '-7 M after 48 hrs by sulforhodamine B assay", "conditions": "HOP-62, 48 h, read-out: Activity"}, "[11]": {"tested_on": "SR", "experiment": "Growth inhibition of human SR cells assessed as growth inhibition at 10 uM after 48 hrs by sulforhodamine B assay", "conditions": "read-out: GI"}, "[12]": {"tested_on": "SNB-19", "experiment": "Growth inhibition of human SNB19 cells after 48 hrs by sulforhodamine B assay", "conditions": "SNB-19, 48 h"}, "[13]": {"tested_on": "HT-29", "experiment": "Growth inhibition of human HT-29 cells assessed as cell growth at 10 '-6 M after 48 hrs by sulforhodamine B assay", "conditions": "HT-29, 48 h, read-out: Activity"}, "[14]": {"tested_on": "OVCAR-8", "experiment": "Growth inhibition of human OVCAR8 cells assessed as cell growth at 10 '-4 M after 48 hrs by sulforhodamine B assay", "conditions": "OVCAR-8, 48 h, read-out: Activity"}, "[15]": {"tested_on": "M14", "experiment": "Growth inhibition of human M14 cells assessed as cell growth at 10 '-8 M after 48 hrs by sulforhodamine B assay", "conditions": "M14, 48 h, read-out: Activity"}, "[16]": {"tested_on": "SN12C", "experiment": "Growth inhibition of human SN12C cells assessed as growth inhibition at 10 uM after 48 hrs by sulforhodamine B assay", "conditions": "read-out: GI"}, "[17]": {"tested_on": "MDA-MB-468", "experiment": "Growth inhibition of human MDA-MB-468 cells assessed as cell growth at 10 '-7 M after 48 hrs by sulforhodamine B assay", "conditions": "MDA-MB-468, 48 h, read-out: Activity"}, "[18]": {"tested_on": "UACC-62", "experiment": "Growth inhibition of human UACC62 cells assessed as cell growth at 10 '-8 M after 48 hrs by sulforhodamine B assay", "conditions": "UACC-62, 48 h, read-out: Activity"}, "[19]": {"tested_on": "HCT-116", "experiment": "Growth inhibition of human HCT116 cells assessed as cell growth at 10 '-8 M after 48 hrs by sulforhodamine B assay", "conditions": "HCT-116, 48 h, read-out: Activity"}, "[20]": {"tested_on": "UACC-62", "experiment": "Growth inhibition of human UACC62 cells assessed as cell growth at 10 '-4 M after 48 hrs by sulforhodamine B assay", "conditions": "UACC-62, 48 h, read-out: Activity"}, "[21]": {"tested_on": "A498", "experiment": "Growth inhibition of human A498 cells assessed as growth inhibition at 10 uM after 48 hrs by sulforhodamine B assay", "conditions": "A498, 48 h, read-out: GI", "procedure,_shortened": "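Percent growth inhibition from the single 10^-5 M NCI-60 screen, reported as 100 minus growth percent. Growth percent was measured after 48 h drug exposure at 37 °C, 5% CO2, using TCA fixation, SRB staining and absorbance at 515 nm, against untreated controls and time-zero plates.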"}, "[22]": {"tested_on": "A549", "experiment": "Growth inhibition of human A549 cells assessed as cell growth at 10 '-8 M after 48 hrs by sulforhodamine B assay", "conditions": "A549, 48 h, read-out: Activity", "procedure,_shortened": "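Percent growth at each of the five concentrations of the 48 h continuous-exposure NCI SRB screen. Drug stocks were in DMSO at 400× the top final concentration and diluted in medium with gentamicin. Growth was calculated as [(Ti-Tz)/(C-Tz)]×100 when Ti ≥ Tz, or [(Ti-Tz)/Tz]×100 when Ti < Tz. Tz plates were fixed at drug addition; untreated wells served as control. Absorbance was read at 515 nm.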"}, "[23]": {"tested_on": "UO-31", "experiment": "Growth inhibition of human UO31 cells assessed as cell growth at 10 '-5 M after 48 hrs by sulforhodamine B assay", "conditions": "UO-31, 48 h, read-out: Activity"}, "[24]": {"tested_on": "IGROV-1", "experiment": "Growth inhibition of human IGROV1 cells after 48 hrs by sulforhodamine B assay", "conditions": "IGROV-1, 48 h", "procedure,_shortened": "as §1"}, "[25]": {"tested_on": "NCI-H522", "experiment": "Growth inhibition of human NCI-H522 cells assessed as cell growth at 10 '-6 M after 48 hrs by sulforhodamine B assay", "conditions": "NCI-H522, 48 h, read-out: Activity"}, "[26]": {"tested_on": "SN12C", "experiment": "Growth inhibition of human SN12C cells after 48 hrs by sulforhodamine B assay"}, "[27]": {"experiment": "Growth inhibition of human NCI-ADR-RES cells assessed as cell growth at 10 '-7 M after 48 hrs by sulforhodamine B assay", "conditions": "read-out: Activity"}, "[28]": {"tested_on": "COLO 205", "experiment": "Growth inhibition of human COLO205 cells assessed as growth inhibition at 10 uM after 48 hrs by sulforhodamine B assay", "conditions": "COLO 205, 48 h, read-out: GI"}, "[29]": {"tested_on": "KM12", "experiment": "Growth inhibition of human KM12 cells after 48 hrs by sulforhodamine B assay", "conditions": "KM12, 48 h", "procedure,_shortened": "as §1"}, "[30]": {"conditions": "read-out: LD50 (the source's name)"}}}
{"smiles": "Cc1cc(=O)oc2cc(OCCn3c(C)nn(-c4ccc(Cl)cc4)c3=O)ccc12", "values": [{"measurement": "GI50", "setting": "[1]", "value": 2830, "unit": "nM"}, {"measurement": "TGI", "setting": "[1]", "value": "> 1000", "unit": "nM"}, {"measurement": "CC50", "setting": "[1]; [30]", "value": "> 1000", "unit": "nM"}, {"measurement": "growth at 0.1 µM", "setting": "[2]", "value": 101, "unit": "%"}, {"measurement": "growth at 100 µM", "setting": "[3]", "value": 55, "unit": "%"}, {"measurement": "GI50", "setting": "[4]", "value": 5700, "unit": "nM"}, {"measurement": "TGI", "setting": "[4]", "value": "> 1000", "unit": "nM"}, {"measurement": "CC50", "setting": "[4]; [30]", "value": "> 1000", "unit": "nM"}, {"measurement": "growth at 10 µM", "setting": "[5]", "value": 21, "unit": "%"}, {"measurement": "growth at 1 µM", "setting": "[6]", "value": 96, "unit": "%"}, {"measurement": "GI50", "setting": "[7]", "value": 1640, "unit": "nM"}, {"measurement": "TGI", "setting": "[7]", "value": "> 1000", "unit": "nM"}, {"measurement": "CC50", "setting": "[7]; [30]", "value": "> 1000", "unit": "nM"}, {"measurement": "growth at 10 µM", "setting": "[8]", "value": 15, "unit": "%"}, {"measurement": "inhibition of growth at 10 µM", "setting": "[9]", "value": 70.5, "unit": "%"}, {"measurement": "growth at 0.1 µM", "setting": "[10]", "value": 103, "unit": "%"}, {"measurement": "inhibition of growth at 10 µM", "setting": "[11]", "value": 78.8, "unit": "%"}, {"measurement": "GI50", "setting": "[12]", "value": 5370, "unit": "nM"}, {"measurement": "TGI", "setting": "[12]", "value": "> 1000", "unit": "nM"}, {"measurement": "CC50", "setting": "[12]; [30]", "value": "> 1000", "unit": "nM"}, {"measurement": "growth at 1 µM", "setting": "[13]", "value": 100, "unit": "%"}, {"measurement": "growth at 100 µM", "setting": "[14]", "value": 24, "unit": "%"}, {"measurement": "growth at 0.01 µM", "setting": "[15]", "value": 101, "unit": "%"}, {"measurement": "inhibition of growth at 10 µM", "setting": "[16]", "value": 48.2, "unit": "%"}, {"measurement": "growth at 0.1 µM", "setting": "[17]", "value": 90, "unit": "%"}, {"measurement": "growth at 0.01 µM", "setting": "[18]", "value": 97, "unit": "%"}, {"measurement": "growth at 0.01 µM", "setting": "[19]", "value": 101, "unit": "%"}, {"measurement": "growth at 100 µM", "setting": "[20]", "value": 30, "unit": "%"}, {"measurement": "inhibition of growth at 10 µM", "setting": "[21]", "value": 74.3, "unit": "%"}, {"measurement": "growth at 0.01 µM", "setting": "[22]", "value": 97, "unit": "%"}, {"measurement": "growth at 10 µM", "setting": "[23]", "value": 51, "unit": "%"}, {"measurement": "GI50", "setting": "[24]", "value": 3500, "unit": "nM"}, {"measurement": "TGI", "setting": "[24]", "value": "> 1000", "unit": "nM"}, {"measurement": "growth at 1 µM", "setting": "[25]", "value": 87, "unit": "%"}, {"measurement": "GI50", "setting": "[26]", "value": 5540, "unit": "nM"}, {"measurement": "TGI", "setting": "[26]", "value": "> 1000", "unit": "nM"}, {"measurement": "CC50", "setting": "[26]; [30]", "value": "> 1000", "unit": "nM"}, {"measurement": "growth at 0.1 µM", "setting": "[27]", "value": 96, "unit": "%"}, {"measurement": "inhibition of growth at 10 µM", "setting": "[28]", "value": 89.4, "unit": "%"}, {"measurement": "GI50", "setting": "[29]", "value": 1660, "unit": "nM"}, {"measurement": "TGI", "setting": "[29]", "value": "> 1000", "unit": "nM"}, {"measurement": "CC50", "setting": "[29]; [30]", "value": "> 1000", "unit": "nM"}]}
